Screening data from PubChem.
In the library only some 2.3% were active in any assay of this set; here they are far more common.
Glyco luc inh: blocks N-linked glycosylation in D54 reporter cells | D54 ERlucT glycosylation luciferase reporter, 24 h; percent of 100 nM tunicamycin response | reporter increase, % at 12.5 µM | 360,000 tested, 0.23% active | AID 588692;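 active means mean luciferase reporter signal, scaled so untreated is 0 and the glycosylation-blocking control 100, at or above a set limit in every replicate; inconclusive means mean reaches the limit but not every replicate does; inactive means mean below the limit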;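 further: luciferase carries N-glycosylation sites so blocking glycosylation raises the light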
PfHsp90 yeast 2: inhibits growth of yeast expressing Plasmodium falciparum Hsp90; AID 504621; 310,000 tested, 0.32% active; inhibition, % at 9.4 µM; S. cerevisiae expressing PfHsp90, BacTiter-Glo ATP, 48 h; yeast lacking PDR1 and PDR3 efflux regulators;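 active means every replicate shows inhibition above about 80%, whatever the replicate mean, limit read from the data; inconclusive means mean inhibition reaches the set limit but some replicate falls short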
Arrestin-AP2 inh: inhibitors of human beta-arrestin and AP2 interaction. AID 504490. FITC-arrestin peptide / GST-AP2 beads, flow cytometry; AP2 beta2 appendage carries R879A mutation. 340,000 tested, 0.31% active. inhibition, % at 10 µM;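 active means inhibition above a set limit, near 3 SD of compounds lacking own fluorescence, cut at about 54% in these data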
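Measured by: flow cytometry, FL1 (488/535 nm); Material: AP2 appendage R879A on GSH beads; Evaluation: percent response; Timing: pre-incubation 12 min, peptide binding 1 h, room temperature; Also added: 50 nM FITC-arrestin peptide; Medium: PBS with 0.05% Tween 20 and 0.1% BSA.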
Rtt109 Vps75: C. albicans Rtt109 histone acetyltransferase inhibition | purified Rtt109/Vps75, ThioGlo CoA-SH fluorescence, 4 h | inhibition, % at 34.9 µM | 330,000 tested, 0.16% active | AID 540336;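 active means inhibition of at least 50% in every replicate; inconclusive means best replicate reaches 50% inhibition but some replicates fall short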
Target sequence (Q5AAJ8 whole entry, looked up): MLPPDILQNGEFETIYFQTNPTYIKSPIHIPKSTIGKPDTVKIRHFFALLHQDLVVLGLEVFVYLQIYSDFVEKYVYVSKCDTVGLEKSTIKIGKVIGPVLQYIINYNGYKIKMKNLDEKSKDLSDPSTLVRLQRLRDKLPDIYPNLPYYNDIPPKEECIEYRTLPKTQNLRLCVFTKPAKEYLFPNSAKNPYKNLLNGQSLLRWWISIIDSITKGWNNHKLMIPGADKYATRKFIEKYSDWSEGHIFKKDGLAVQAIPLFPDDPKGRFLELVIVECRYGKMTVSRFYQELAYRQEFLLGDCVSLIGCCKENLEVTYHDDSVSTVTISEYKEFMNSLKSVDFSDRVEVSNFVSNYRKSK
PAX8 reporter: lowers PAX8-driven luciferase in RMG-I cells; RMG-I TPO-luciferase reporter, SteadyGlo, 24 h; inhibition, % at 12.6 µM; 360,000 tested, 1.2% active;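 active means mean replicate inhibition at least 60% with every replicate also reaching 60%; inconclusive means only one of the two criteria is met; inactive means mean below 60% and not all replicates reaching 60%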;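 further: luciferase light reporting Pax8 driven TPO promoter activity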
HIV Env fusion: inhibitors of HIV Env-mediated cell fusion; HeLa-JRFL Env/CEM21 cell fusion, luciferase; inhibition, % at 12.3 µM; 360,000 tested, 1.1% active; AID 651610;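 active means mean replicate inhibition score of at least 50 and every replicate individually at or above 50; inconclusive means only one of the two criteria met; inactive means mean below 50 and not all replicates reaching 50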
Large screens that a line does not name were inactive; [ ] = remark or other dose.

C[C@@H]1CCCCO[C@@H](CN(C)Cc2ccc(C(F)(F)F)cc2)[C@H](C)CN([C@@H](C)CO)C(=O)c2cc(NS(=O)(=O)c3ccc(F)cc3)ccc2O1	PAX8 reporter 105 (no result: Glyco luc inh, PfHsp90 yeast 2, Arrestin-AP2 inh, Rtt109 Vps75)
O=C([C@H]1[C@H](CO)[C@H]2Cn3c(cccc3=O)[C@@H]1N2S(=O)(=O)c1ccccc1F)N1CCCCC1	none (no result: Glyco luc inh, PfHsp90 yeast 2, Arrestin-AP2 inh, Rtt109 Vps75, HIV Env fusion)
O=C(C[C@@H]1CC[C@@H]2[C@H](COC[C@H](O)CN2Cc2ccc(Oc3ccccc3)cc2)O1)N1CCN(c2ccccc2)CC1	PAX8 reporter 62 (no result: Glyco luc inh, PfHsp90 yeast 2, Arrestin-AP2 inh, Rtt109 Vps75)
C[C@H]1CN([C@@H](C)CO)C(=O)Cc2cc(NC(=O)Nc3ccccc3)ccc2O[C@H]1CN(C)C(=O)Nc1ccccc1	none (no result: Glyco luc inh, PfHsp90 yeast 2, Arrestin-AP2 inh, Rtt109 Vps75)
Cc1ccc(NC(=O)NC(=O)COc2ccc(Cl)cc2Cl)c(C)c1	PAX8 reporter 117.2 (no result: HIV Env fusion)
O=S(=O)(c1cccc(Br)c1)N1CCN(c2ncnc3scc(-c4ccccc4)c23)CC1	none
CCCNC(=O)N[C@H]1CC[C@@H](CC(=O)NC2CCCCC2)O[C@@H]1CO	none (no result: Glyco luc inh, PfHsp90 yeast 2, Arrestin-AP2 inh, Rtt109 Vps75)
CN1CCN(C(=O)c2cc3c(c(-c4cccc(C#CCC5CCCC5)c4)n2)[C@@H](CCO)N(S(=O)C(C)(C)C)C3)CC1 (some centres undefined)	none (no result: Glyco luc inh, PfHsp90 yeast 2, Arrestin-AP2 inh, Rtt109 Vps75)
C[C@H]1CN([C@@H](C)CO)S(=O)(=O)c2ccc(-c3ccc(F)cc3)cc2O[C@@H]1CN(C)C(=O)C1CC1	none (no result: Glyco luc inh, PfHsp90 yeast 2, Arrestin-AP2 inh, Rtt109 Vps75, PAX8 reporter)
Cc1ccc(-c2csc3ncnc(Sc4nnc(CN5CCCCCC5=O)o4)c23)cc1	PAX8 reporter 111
C[C@@H]1CN([C@@H](C)CO)C(=O)c2cccc(NC(=O)CCCCCC(=O)Nc3ccccc3N)c2O[C@@H]1CN(C)S(C)(=O)=O	none (no result: Glyco luc inh, PfHsp90 yeast 2, Arrestin-AP2 inh, Rtt109 Vps75, HIV Env fusion)
COc1ccc(S(=O)(=O)Nc2ccc3c(c2)CC(=O)N([C@H](C)CO)C[C@H](C)[C@@H](CN(C)Cc2ccc(C(F)(F)F)cc2)O3)cc1	PAX8 reporter 113 (no result: Glyco luc inh, PfHsp90 yeast 2, Arrestin-AP2 inh, Rtt109 Vps75)
CCc1ccn2cc(-c3cc(-c4ccccc4)no3)nc2c1	PAX8 reporter 83
Clc1cccc(CN2CCN(c3ncccn3)CC2)c1Cl	none
COc1ccc(N2CCN(c3ncnc4scc(-c5ccc(C)cc5)c34)CC2)cc1	Rtt109 Vps75 52
CC=Cc1ccc2n(c1=O)C[C@@H]1[C@@H](CO)[C@H](C(=O)NCC3CCCCC3)N(C(=O)CC)[C@H]21 (mixture of isomers)	none (no result: Glyco luc inh, PfHsp90 yeast 2, Arrestin-AP2 inh, Rtt109 Vps75, HIV Env fusion)
COc1cc(C(=O)NC2CCN(C)CC2)ccc1Nc1ncc2c(n1)N(CCc1ccccc1)CCC(=O)N2C	Glyco luc inh 62
Cc1cc(-c2nnc3n2N=C(c2ccccc2)CS3)n[nH]1	none
CCN(CCO)C1CC(=O)N(c2ccccc2C)C1=O (centres undefined)	PfHsp90 yeast 2 124 (no result: PAX8 reporter, HIV Env fusion)
C[C@H]1CCCCO[C@@H](CN(C)C(=O)c2ccncc2)[C@@H](C)CN([C@@H](C)CO)C(=O)c2cc(NC(=O)c3ccncc3)ccc2O1	none (no result: Glyco luc inh, PfHsp90 yeast 2, Arrestin-AP2 inh, Rtt109 Vps75)
CCC(=O)Nc1cc(C)c(OC)c(C)c1	Rtt109 Vps75 52 (no result: Arrestin-AP2 inh)
CCC(=O)Nc1cc(OC)cc(OC)c1	none (no result: PfHsp90 yeast 2)
CCC(C)NS(=O)(=O)c1ccc(S(=O)(=O)N2CCCC3(CCCCC3)C2)cc1 (centres undefined)	HIV Env fusion 77 (no result: PfHsp90 yeast 2)
Cc1ccc(Cl)cc1NC(=O)COC(=O)c1ccccc1O	none
CCOc1ccc(OCC(=O)N(CCC2=CCCCC2)c2c(N)n(Cc3ccccc3)c(=O)[nH]c2=O)cc1	Glyco luc inh 80
C[C@@H]1CN([C@H](C)CO)S(=O)(=O)c2ccc(-c3cccc(C#N)c3)cc2O[C@H]1CN(C)C(=O)c1cccnc1	none (no result: Glyco luc inh, PfHsp90 yeast 2, Arrestin-AP2 inh, Rtt109 Vps75, PAX8 reporter)
O=c1c2ccccc2sn1-c1cc(S(=O)(=O)N2CCOCC2)ccc1N1CCOCC1	Rtt109 Vps75 122 (no result: PAX8 reporter)
COc1cccc(S(=O)(=O)N[C@H]2C=C[C@@H](CC(=O)NCc3ccncc3)O[C@H]2CO)c1	none (no result: Glyco luc inh, PfHsp90 yeast 2, Arrestin-AP2 inh, Rtt109 Vps75)
C[C@@H]1CN([C@H](C)CO)C(=O)c2ccccc2-c2ccccc2CO[C@@H]1CN(C)C(=O)Nc1ccc2c(c1)OCO2	none (no result: Glyco luc inh, PfHsp90 yeast 2, Arrestin-AP2 inh, Rtt109 Vps75)
N#Cc1ccc(-c2ccc(C3[C@@H]4CN(C(=O)C5CC5)C[C@H]3N4)cc2)cc1 (some centres undefined)	PAX8 reporter 98 (no result: Glyco luc inh, PfHsp90 yeast 2, Arrestin-AP2 inh, Rtt109 Vps75, HIV Env fusion)
O=C(C[C@H]1C[C@H]2c3cc(NS(=O)(=O)c4ccc(F)cc4)ccc3O[C@H]2[C@@H](CO)O1)N1CCCCC1	none (no result: Glyco luc inh, PfHsp90 yeast 2, Arrestin-AP2 inh, Rtt109 Vps75)
C[C@@H]1CN([C@@H](C)CO)C(=O)c2cc(NS(=O)(=O)c3ccc(F)cc3)ccc2O[C@@H](C)CCCCO[C@H]1CN(C)Cc1ccc(C(F)(F)F)cc1	PAX8 reporter 97 (no result: Glyco luc inh, PfHsp90 yeast 2, Arrestin-AP2 inh, Rtt109 Vps75)
CCCCOc1ccc(C2C(C(=O)c3ccc(C)o3)=C(O)C(=O)N2Cc2ccco2)cc1 (centres undefined)	Rtt109 Vps75 55.5 (no result: PfHsp90 yeast 2)
C[C@@H]1CN([C@@H](C)CO)C(=O)c2ccccc2-c2ccccc2CO[C@@H]1CN(C)C(=O)Nc1ccc2c(c1)OCO2	HIV Env fusion 59[16.7 µM] (no result: Glyco luc inh, PfHsp90 yeast 2, Arrestin-AP2 inh, Rtt109 Vps75)
C=CCn1c(C)nnc1SCC(=O)NC1CCCCC1	none
O=C(NC1CCCCC1)N(CCN1CCOCC1)Cc1cc2cc3c(cc2[nH]c1=O)OCCO3	none (no result: PAX8 reporter)
O=C([O-])c1ccccc1-[n+]1c(-c2ccccc2)cc(-c2ccccc2)cc1-c1ccccc1	PAX8 reporter 85
O=C(Nc1nc(-c2ccccc2)cs1)c1ccccc1NS(=O)(=O)c1ccc(F)cc1	PfHsp90 yeast 2 103, PAX8 reporter 86, HIV Env fusion 64
C=CCn1c(C)nnc1SCC(=O)NC1CC1	HIV Env fusion 62
CCN(CC(=O)Nc1c(F)cccc1F)C(=O)c1cc(S(=O)(=O)N(CC)CC)ccc1N1CCCCC1	PAX8 reporter 88
C[C@@H]1CN([C@@H](C)CO)C(=O)c2cc(NS(=O)(=O)c3ccc(Cl)cc3)ccc2O[C@@H]1CN(C)Cc1ccc(C(F)(F)F)cc1	none (no result: Glyco luc inh, PfHsp90 yeast 2, Arrestin-AP2 inh, Rtt109 Vps75, PAX8 reporter)
Cc1noc(C)c1NC(=O)Nc1cccc2c1O[C@H](CN(C)C(=O)Nc1cccc3ccccc13)[C@H](C)CN([C@@H](C)CO)C2=O	none (no result: Glyco luc inh, PfHsp90 yeast 2, Arrestin-AP2 inh, Rtt109 Vps75)
COc1ccccc1C#Cc1ccc2c(c1)O[C@@H](CN(C)Cc1ccncc1)[C@H](C)CN([C@H](C)CO)S2(=O)=O	PAX8 reporter 99, HIV Env fusion 52[16.7 µM] (no result: Glyco luc inh, PfHsp90 yeast 2, Arrestin-AP2 inh, Rtt109 Vps75)
OCC1CCCN(C(=S)Nc2ccc(Nc3ccccc3)cc2)C1 (centres undefined)	none
C[C@@H]1CN([C@@H](C)CO)C(=O)c2cccc(NC(=O)Nc3ccc(F)cc3)c2O[C@@H]1CN(C)S(=O)(=O)c1cn(C)cn1	none (no result: Glyco luc inh, PfHsp90 yeast 2, Arrestin-AP2 inh, Rtt109 Vps75)
